Test [1] is filed under the species Rattus norvegicus. Description: Effective dose required for inhibition of conditional avoidance in rats. In kind it is functional. An outline of the steps:
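Fasted male Wistar rats (150–250 g) were trained to jump to a platform at a buzzer to avoid grid shock (1.1 mA/s). After oral dosing they were tested every 20 min for 6 h over 19 trials, 10 rats per dose, each rat used once. Peak effect was the mean of the four consecutive trials with the largest effect, computed from response latency. ED50 read graphically from at least three doses.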

In test [2] the target is T1, Adrenergic receptor alpha-1 (Rattus norvegicus, UniProt P15823+P23944+P43140).
T1 sequence (P15823 whole entry): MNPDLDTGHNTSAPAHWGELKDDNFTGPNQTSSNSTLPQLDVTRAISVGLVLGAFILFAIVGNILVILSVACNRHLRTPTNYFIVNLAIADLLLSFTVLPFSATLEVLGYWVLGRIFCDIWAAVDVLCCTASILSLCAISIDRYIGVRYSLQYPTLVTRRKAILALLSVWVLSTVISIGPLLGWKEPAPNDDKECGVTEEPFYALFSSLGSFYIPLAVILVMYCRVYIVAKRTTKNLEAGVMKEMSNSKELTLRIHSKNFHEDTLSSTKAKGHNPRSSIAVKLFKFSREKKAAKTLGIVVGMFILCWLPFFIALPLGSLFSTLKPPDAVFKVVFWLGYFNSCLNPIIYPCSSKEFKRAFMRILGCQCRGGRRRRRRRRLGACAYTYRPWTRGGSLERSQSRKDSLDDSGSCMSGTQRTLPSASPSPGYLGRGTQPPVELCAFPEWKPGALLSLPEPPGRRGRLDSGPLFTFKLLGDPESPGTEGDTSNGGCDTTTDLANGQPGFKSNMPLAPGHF
T1 sequence (P23944 whole entry): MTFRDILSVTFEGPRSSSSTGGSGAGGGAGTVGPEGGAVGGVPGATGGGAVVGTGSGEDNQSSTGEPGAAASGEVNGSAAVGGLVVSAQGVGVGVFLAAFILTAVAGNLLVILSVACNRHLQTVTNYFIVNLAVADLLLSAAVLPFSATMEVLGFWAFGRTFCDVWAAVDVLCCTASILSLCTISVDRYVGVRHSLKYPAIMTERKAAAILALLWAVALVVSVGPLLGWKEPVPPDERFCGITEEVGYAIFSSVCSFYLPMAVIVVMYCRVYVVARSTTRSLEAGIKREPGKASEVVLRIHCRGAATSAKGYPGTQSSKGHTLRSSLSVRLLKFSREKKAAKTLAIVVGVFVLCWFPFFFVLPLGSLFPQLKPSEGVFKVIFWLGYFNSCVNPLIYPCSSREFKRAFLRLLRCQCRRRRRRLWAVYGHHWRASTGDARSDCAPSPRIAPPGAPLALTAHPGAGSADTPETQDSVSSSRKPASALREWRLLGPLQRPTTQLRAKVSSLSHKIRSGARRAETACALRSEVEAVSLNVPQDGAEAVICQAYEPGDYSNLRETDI
T1 sequence (P43140 whole entry): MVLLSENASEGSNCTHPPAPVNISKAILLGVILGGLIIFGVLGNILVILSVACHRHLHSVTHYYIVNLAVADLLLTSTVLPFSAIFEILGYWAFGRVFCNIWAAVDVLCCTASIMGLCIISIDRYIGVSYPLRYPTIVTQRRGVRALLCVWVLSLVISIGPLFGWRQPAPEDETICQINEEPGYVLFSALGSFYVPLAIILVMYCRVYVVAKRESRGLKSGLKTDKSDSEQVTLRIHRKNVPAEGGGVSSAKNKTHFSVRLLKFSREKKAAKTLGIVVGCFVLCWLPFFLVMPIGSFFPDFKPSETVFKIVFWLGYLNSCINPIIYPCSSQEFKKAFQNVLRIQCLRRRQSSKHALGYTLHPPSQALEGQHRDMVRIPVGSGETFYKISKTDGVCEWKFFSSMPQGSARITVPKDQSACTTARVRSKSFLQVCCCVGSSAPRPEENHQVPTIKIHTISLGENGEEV
Briefly: Binding affinity against lpha-1 adrenergic receptor using [3H]- WB-4101. The test is classed as protein assay. An outline of the steps: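 α1-Adrenergic binding in rat frontal cerebral cortex membranes (male Long-Evans, 150–250 g) with [3H]WB4101 at 0.5 nM final. (-)-Norepinephrine at 100 μM final was the reference standard. IC50 from four or five concentrations by nonlinear curve fitting.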

The target of test [3] is Muscarinic acetylcholine receptor. Briefly: Binding affinity against the Muscarinic acetylcholine receptor using [3H]- QNB. In kind it is protein assay, Rattus norvegicus. An outline of the steps:
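Muscarinic sites in rat brain stem membranes (male Long-Evans, 150–250 g), labelled with [3H]quinuclidinyl benzilate at 0.03 nM final. Oxotremorine at 100 μM final served as the reference displacer. IC50 from four or five concentrations by nonlinear curve fitting.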

Test [4] has as its system Rattus norvegicus. Briefly: Compound was tested for its affect on the accumulation of the dopamine metabolite homovanillic acid (HAV) in the rat striatum at 8 mg/kg dose after peroral administration. In kind it is functional. As to conditions: route oral. A digest of the protocol:
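Male Long–Evans rats were dosed orally and decapitated 2 h later. Striatal HVA was isolated on Sephadex G-10 and measured spectrofluorometrically, expressed as % control ± SEM.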

Test [5] concerns the target Dopamine receptor (Rattus norvegicus) (UniProt P25115+P19020+P30729+P18901+P61169). Description: Compound was tested for its effect on Dopamine turnover in rat at dose of 10+/-250 mg/kg. The test is classed as functional, organism-based. The conditions noted are these: in the assay text read “64+/-250 mg/kg” for “10+/-250 mg/kg”. A digest of the protocol:
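Male Long-Evans rats were given vehicle or agent ip 30 min before α-methyl-p-tyrosine (250 mg/kg) and killed 4 h after it. Brain NE and DA were isolated on Sephadex G-10 and measured spectrofluorometrically. Values are percent of vehicle-treated, with at least five determinations per value.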

What is called ED50 is the dose that gives a 50% effect, or the effect in half of the subjects. A lower ED50 goes with greater potency. Take `Cc1nn(C)c(N)c1C(=O)c1ccccc1F`: the ED50 in the test listed under Rattus norvegicus [1] is 18 mg/kg.

As usually defined, the IC50 is the concentration needed to halve the response being measured. High values mean weaker potency, low ones greater potency. On to `CCN(CC)CC(=O)Nc1c(C(=O)c2ccccc2F)c(C)nn1C`, for which the IC50 in test [2] and in test [3] was over 10 µM each time. In addition, the Control in the test on Rattus norvegicus [4] worked out at 131.9%.

For the molecule `Cc1nn(C)c(NC(=O)CNCCCN2CCCCC2C)c1C(=O)c1ccccc1F` (stereo not given), in test [5], the Control was found to be 45.6%.

Values taken from ChEMBL document CHEMBL1123363, “(5-Amino-1,3-dimethyl-1H-pyrazol-4-yl)(2-fluorophenyl)methanones . A series of novel potential antipsychotic agents” (J Med Chem, 1986).
